Assay outcomes (PubChem)
Diaphorase act: counter-screen for diaphorase-based assays: diaphorase activators and chemical reducers. activation factor at 20 µM. hit rate 0.005% among 190,000. Diaphorase/resazurin coupled assay, resorufin fluorescence, 16 min; hits give high values; 1 = vehicle wells, 0 = NADH-free wells;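 active = diaphorase activity raised at least twofold by the compound at 20 µM; inactive = activation factor below 2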
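Assay system: Purified diaphorase enzyme from Clostridium kluyveri | Amount: Enzyme 0.07 U/mL final | Dosing: Compound 20 µM once, DMSO 1% | Timing: 16 min reaction at room temperature | Detection: Fluorescence, excitation 544 nm and emission 590 nm | Evaluation: Higher resorufin formation from activation or reduction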
G6PDH CS: inhibits Leuconostoc G6PDH, flagging false hits in G6PDH-based assays | Purified L. mesenteroides G6PDH, diaphorase/resazurin coupled fluorescence, 45 min | inhibition, % at 5 µM | hit rate 0.12% among 200,000 | AID 1020; in the data active = inhibition above about 50%
Redox H2O2 prof: compounds producing H2O2 with reducing agent – biochemical, NIH compound library profiling, artefact control for MLSCN library redox annotation, primary screen; DTT-dependent redox cycling H2O2, phenol red/HRP absorbance; 100% = 100 µM peroxide control, 0% = buffer; activation, % at 10 µM; hit rate 0.03% among 200,000;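 active = activation of at least 50% relative to the plate's high and low controls in the primary single-dose screen; inactive = activation below 50%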;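 note: compound incubated with DTT at 0.8 mM final as the reducing agent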
PMI act satM6P: activators of human phosphomannose isomerase at near-saturating mannose 6-phosphate; P34949; coupled PMI enzyme assay, resazurin fluorescence, 20 min; hits give high values; 1 = untreated enzyme, 0 = substrate-free blank; activation factor at 20 µM; hit rate 0.34% among 190,000; AID 1216;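 active = activation factor of 2 or more at 20 µM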
Target sequence (P34949 whole entry, looked up): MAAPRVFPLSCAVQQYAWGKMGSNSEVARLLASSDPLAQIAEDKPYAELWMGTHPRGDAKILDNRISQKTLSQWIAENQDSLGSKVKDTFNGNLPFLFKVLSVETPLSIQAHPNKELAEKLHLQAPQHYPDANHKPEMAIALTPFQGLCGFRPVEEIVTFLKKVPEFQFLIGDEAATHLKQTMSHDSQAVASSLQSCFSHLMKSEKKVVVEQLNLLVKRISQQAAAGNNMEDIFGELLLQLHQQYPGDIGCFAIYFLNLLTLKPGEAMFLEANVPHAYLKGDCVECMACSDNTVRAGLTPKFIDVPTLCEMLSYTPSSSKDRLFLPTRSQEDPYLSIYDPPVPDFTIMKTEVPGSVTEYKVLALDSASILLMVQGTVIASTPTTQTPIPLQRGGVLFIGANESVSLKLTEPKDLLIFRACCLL
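Material: human phosphomannose isomerase with PGI, G6PDH, diaphorase coupling enzymes / Reagent: Man-6-P substrate 1.0 mM / Dosing: single compound dose of 20 µM, 1% DMSO final / Incubation: enzyme reaction with compound 20 min at room temperature / Signal: resorufin fluorescence (Ex 544/Em 590 nm) from resazurin via diaphorase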
Diaph inh CS: inhibits diaphorase or chemically oxidizes, flagging diaphorase assay artifacts | diaphorase resazurin-to-resorufin fluorescence, NADH, 16 min; bacterial (C. kluyveri) enzyme, not human | inhibition, % at 20 µM | hit rate 0.69% among 190,000 | AID 1217;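 active = primary screen inhibition at 20 µM above a set limit, cut at about 50% in these data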;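 note: plate controls were DMSO with full reaction for no effect and wells lacking NADH for full effect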
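Test system: diaphorase enzyme from Clostridium kluyveri; amount: diaphorase at 0.14 U/mL in enzyme working solution; detection: fluorescence of resorufin formed from resazurin, Ex 544/Em 590 nm; times: reaction incubation of 16 min at room temperature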
PMI activator: activators of human phosphomannose isomerase | P34949 | purified human PMI, coupled resazurin fluorescence, 20 min; hits give high values; 1 = vehicle control, 0 substrate-free wells | activation factor at 20 µM | hit rate 0.005% among 190,000;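 active = activation factor of 2 or more at 20 µM, relative to plate controls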
The depositor's hits bear a star; x = no result shown. This is a sample that favours compounds with a hit; in the whole collection about 1.1% have one here.

SMILES | Diaphorase act | G6PDH CS | Redox H2O2 prof | PMI act satM6P | Diaph inh CS | PMI activator
CCOC(=O)N1CCN(S(=O)(=O)c2cc(C)c(C)cc2C)CC1 | 0.9 | -2.7 | 2.1 | 1 | 7.2 | 1
CN(C)C(=O)CSc1nnc(Cc2ccccc2)n1CC1CCCO1 (configuration not stated) | 1 | 2.3 | 2.4 | 1 | 3.1 | 1.1
O=c1sc2ccccc2n1COc1ccc(Cl)cc1 | 0.9 | 0.8 | 0.0 | 1 | 8.8 | 1
COC(=O)c1ccc(-c2ccc(C(c3c(C)[nH][nH]c3=O)c3c(C)[nH][nH]c3=O)o2)cc1 | 0.3 | 23.5 | -0.5 | 1 | 67.9* | 0.5
COc1ccc(-c2nnn(CC(=O)N(Cc3ccccc3Cl)C(C(=O)NCC3CCCO3)c3ccco3)n2)cc1OC (configuration not stated) | 0.8 | -1.2 | 1.2 | 0.8 | 23.0 | 0.8
Cc1ccc2c(C)cc(=S)[nH]c2c1 | 0.9 | -4.9 | -1.0 | 2.8* | 6.8 | 1.8
O=C(OCc1cc(=O)n2cc(Br)ccc2n1)c1ccc(Cl)c(S(=O)(=O)NCc2ccccc2)c1 | 0.8 | -7.4 | 6.8 | 0.9 | 22.8 | 0.9
CC(=O)N(/N=C1\Sc2ccccc2C1=O)c1ccc(C)cc1C | 0.8 | 0.7 | 0.6 | 1 | 22.1 | 0.9
Oc1ccc(C=Nc2ccc3ncccc3c2)c(O)c1 | 0.3 | 56.1* | -0.6 | 0.3 | 68.0* | 0.3
COc1ccc(C2Nc3cccc4cccc(c34)N2)cc1 | 0.5 | 11.5 | -0.3 | 0.5 | 51.9* | 0.8
O=C(c1cccc(C(F)(F)F)c1)C1CCCN(C(=O)CCCn2cncn2)C1 (configuration not stated) | 1 | 9.2 | 0.8 | 1 | 3.2 | 0.9
N=c1c(C(=O)NCc2ccco2)cc2c(=O)n3ccccc3nc2n1Cc1ccccc1 | 1 | 7.0 | -1.5 | 1 | 3.0 | 0.9
Cc1ccc(C)c2[nH]c(=O)c(C(c3nnnn3CCc3ccccc3)N3CCOCC3)cc12 (configuration not stated) | 0.8 | 7.4 | 0.9 | 1 | 15.1 | 1.1
Cc1cccc(N/C=C(\[N+](=O)[O-])S(=O)(=O)c2ccccc2)c1C | 0.8 | 8.8 | -2.1 | 0.7 | 17.9 | 0.9
Cc1cc(C)c(S(=O)(=O)/N=C2/C=C(SCC(=O)O)C(=O)c3ccccc32)cc1C | 0.7 | 51.4* | -0.3 | 1.3 | 29.2 | 1.2
Cn1cc(/C=N/Nc2ccccc2)c2ccccc21 | 0.8 | 11.2 | -2.4 | 2.5* | 17.6 | 1.6
O=C(Oc1c(CN2CCOCC2)cc(Cl)c2cccnc12)c1ccccc1 | 0.7 | 5.2 | -0.3 | 0.4 | 29.9 | 0.8
COc1ccc(C/C(C)=N/NC(=O)c2cccnc2)cc1 | 1 | 4.0 | 0.0 | 1.1 | -3.7 | 1
CN=c1scc(-c2cccs2)n1/N=C/c1ccc(O)c(O)c1O | 0.3 | -14.6 | 2.1 | 0.7 | 68.5* | 0.3
CCCCCc1ccc(OCCOCCn2c[n+](C)c3ccccc32)c(CCCCC)c1 | 2* | -3.5 | 0.0 | 1.1 | -95.1 | 1.1
CC(C)(C)c1cc(CN(CCO)CCO)cc(C(C)(C)C)c1O | 0.3 | -9.2 | 5.8 | 0.6 | 69.8* | 0.5
Cc1ccc(C(=O)NNC(=O)c2cccc(S(=O)(=O)N3CCN(c4ccccc4)CC3)c2)cc1 | 0.9 | 13.1 | -0.1 | 0.9 | 5.3 | 0.9
Cc1cc2oc(=O)cc(CN3CCCc4ccccc43)c2cc1C | 1 | 4.8 | -2.6 | 2.3* | 1.2 | 1.1
COc1ccc(NC(=O)CN(c2ccccc2)S(=O)(=O)N(C)C)cc1Cl | 0.3 | -4.4 | -0.6 | 1 | 68.4* | 1
CSc1ccc(/C=N/Nc2cccc(C(=O)O)c2)cc1 | 1 | 11.3 | -0.7 | 1.3 | 0.0 | 1.5
SMILES | Diaphorase act | G6PDH CS | Redox H2O2 prof | PMI act satM6P | Diaph inh CS | PMI activator
O=c1[nH]c(Nc2ccccc2)cc2ccccc12 | 0.9 | 55.3* | -1.0 | 0.5 | 10.2 | 0.9
CCOc1ccc2c(c1)/C(=C(\C(Cl)=C(Cl)Cl)[N+](=O)[O-])N2 | 0.5 | 8.2 | -2.0 | 1 | 51.1* | 1.1
CS(=O)(=O)N1CCN(c2ccc([N+](=O)[O-])c(SCc3ccco3)c2)CC1 | 0.4 | 13.3 | 0.4 | 0.6 | 56.8* | 0.9
CCOC(=O)C1(CCCc2ccccc2)CCN(Cc2cn(CC)nc2C)CC1 | 1.1 | 16.9 | -1.0 | 1 | -8.7 | 1
COc1ccc(-n2nc3c(c2NC(=O)c2ccc(S(=O)(=O)N4CCOCC4)cc2)CS(=O)C3)cc1 (configuration not stated) | 0.9 | 7.9 | -0.5 | 1 | 8.6 | 1.1
CCCCC(=O)NNC(=S)NC(=O)c1ccc(C)cc1 | 0.7 | 9.6 | -1.2 | 1.3 | 32.1 | 1.1
O=C(Nc1ccc(N2CCOCC2)cc1)Nc1ccc2nc(-c3ccco3)c(-c3ccco3)nc2c1 | 0.8 | 11.9 | 0.9 | 0.7 | 21.2 | 1
COc1ccc(-c2cc(=O)c3c(O)c(OC)c(O)cc3o2)cc1 | 0.9 | 14.7 | 0.1 | 1.1 | 5.7 | 1
CCCC1=NN2C(=N)/C(=C\c3ccc(SCc4ccco4)o3)C(=O)N=C2S1 | 0.5 | -1.7 | 1.2 | 1.4 | 51.4* | 1.2
O=C1c2cccc3c(N4CCCCC4)ccc(c23)C(=O)N1c1ccc(O)cc1 | 0.8 | 6.0 | -1.2 | 0.9 | 15.4 | 0.9
COc1cc(OC)c(S(=O)(=O)Nc2ccccc2N2CCOCC2)cc1NC(C)=O | 0.8 | 3.1 | -1.1 | 0.9 | 18.6 | 1
O=C(N/N=C/c1c(O)n(-c2ccc(Cl)cn2)c(=O)c2ccccc12)C1CC1 | 0.7 | -0.5 | 0.1 | 1.7 | 33.2 | 1.3
CCOC(=O)c1sc(NC(C)=O)nc1C | 1 | 2.0 | 0.1 | 1.1 | 3.1 | 1
CC(=O)Nc1cccc(NC(=O)C(=O)c2cn(CC(=O)N3CCCCC3)c3ccccc23)c1 | 1 | 3.8 | -0.3 | 0.8 | -2.0 | 1
COc1ccc(C(=O)c2c(C(F)(F)F)oc3c2C(=O)c2ccccc2C3=O)cc1OC | 0.8 | 59.4* | 0.2 | 1.6 | 18.2 | 1.3
N=c1c(C(=O)NCc2ccc(F)cc2)cc2c(=O)n3ccccc3nc2n1Cc1ccco1 | 0.5 | -6.7 | -1.5 | 1.2 | 51.2* | 1.2
Oc1ccc(/C=N/n2c(-c3ccco3)csc2=Nc2cccnc2)c(O)c1 | 0.9 | 0.3 | 0.0 | 1.1 | 11.5 | 1
CCN(CC)CCNC(=O)c1cc2cc(Br)ccc2s1 | 1.1 | 2.5 | -0.2 | 1.1 | -6.8 | 1.1
CCCCCCCN1C2=NCCCN2c2ccccc21 | 0.9 | -0.7 | 0.3 | 1 | 6.1 | 1
